Assay results gathered from unrelated publications.
Protocols differ between the studies behind these lines.
FLT3 D835Y: Receptor-type tyrosine-protein kinase FLT3 (FLT3, Homo sapiens, UniProt P36888, D835Y)
FLT3: Receptor-type tyrosine-protein kinase FLT3 (FLT3, Homo sapiens, UniProt P36888)
FLT3 K663Q: Receptor-type tyrosine-protein kinase FLT3 (FLT3, Homo sapiens, UniProt P36888, K663Q)
FLT3 N841I: Receptor-type tyrosine-protein kinase FLT3 (FLT3, Homo sapiens, UniProt P36888, N841I)

Structure (SMILES)	target	observed	action	method	concentration	measurement	value
C#Cc1cc(-c2cc(Nc3nc(N[C@@H](C)c4ccc(F)cn4)ncc3Cl)n[nH]2)ccc1C=O	FLT3 D835Y	enzyme activity	inhibitor	–	0.2 µM	inhibition	98.5%
O=C1C=C(Nc2ccc(OCc3cn(Cc4ccc(Cl)c(Cl)c4)nn3)cc2)C(=O)c2ccccc21	FLT3	enzyme activity	inhibitor	radiometric	10 µM	inhibition	-21%
CN1CCN(C(=O)c2ccc(NC(=O)Nc3ccc(N(C)c4ccnc(Nc5ccc(CS(C)(=O)=O)cc5)n4)cc3)cc2)CC1	FLT3 K663Q	binding	–	–	1 µM	remaining binding	0%
COc1ccc2oc(-c3ccc4nc(N)oc4c3)c/c(=N\c3ccccc3NC(=O)CCN)c2c1	FLT3	binding	–	–	1 µM	remaining binding	108%
COc1ccc2[nH]c3c4[nH]c5ccc(OC)cc5c4c4c(c3c2c1)C(=O)NC4=O	Receptor-type tyrosine-protein kinase FLT3 (FLT3, Homo sapiens, UniProt P36888, D835V)	binding	–	–	1 µM	remaining binding	4%
C1=C/COCc2cc(ccc2OCCN2CCCC2)Nc2nccc(n2)-c2cccc(c2)COC/1	FLT3 K663Q	binding	–	–	0.1 µM	remaining binding	11%
Cc1ccc(NC(=O)c2ccnc(C(F)(F)F)c2)cc1-c1cc(OCCO)nc(N2CCOCC2)c1	FLT3 N841I	binding	–	–	1 µM	remaining binding	82%
C=CC(=O)N1CCC([C@@H]2CCNc3c(C(N)=O)c(-c4ccc(Oc5ccccc5)cc4)nn32)CC1	FLT3 D835Y	enzyme activity	inhibitor	–	1 µM	inhibition	81%
CCCCC(=O)Nc1ccc(-c2ccc3ncn(CCC)c(=O)c3c2)cn1	FLT3 K663Q	binding	–	competition with immobilised ligand	0.5 µM	remaining binding	96%
CN(C)C(=O)c1cc2cnc(Nc3ccc(-c4ccc5c(=O)cc(N6CCOCC6)oc5c4)cc3)nc2n1C1CCCC1	FLT3	binding	–	competition with immobilised ligand	1 µM	remaining binding	3.9%
Cc1n[nH]c2ccc3nc(-c4ccc(C(=O)NCCN(C)C)cc4F)c4c(c3c12)CCCC4	FLT3 D835Y	enzyme activity	inhibitor	radiometric	0.5 µM	remaining activity	2%
C[C@]1(O)CCCN(c2nc(Nc3ccc(S(=O)(=O)N[C@H]4CC[C@H](CN5CCN(c6ccc(C7CCC(=O)NC7=O)cc6F)CC5)CC4)cc3Cl)ncc2C(F)(F)F)C1 (stereo partly drawn)	FLT3 N841I	binding	–	competition with immobilised ligand	1 µM	remaining binding	68%
C[C@H]1CC[C@H](n2c3cnccc3c3cnc(Nc4ccc5c(n4)CCN(C(=O)CO)C5)nc32)CC1	FLT3 N841I	cell-free assay	–	–	1 µM	remaining signal	0%
CC#CC(=O)N1CCC[C@H]1c1nc(-c2ccc(C(=O)Nc3ccccn3)cc2)c2c(N)nccn12	FLT3 N841I	enzyme activity	inhibitor	–	1 µM	inhibition	18%
CNS(=O)(=O)c1ccc(Nc2ncc(C(F)(F)F)c(N3CCC[C@](C)(O)C3)n2)c(C)c1	FLT3 N841I	binding	–	competition with immobilised ligand	1 µM	remaining binding	70%
